According to ChEMBL document CHEMBL4184148 (Bioorg Med Chem Lett, 2017):

Tests used:
[1] = biological target: Leukocyte tyrosine kinase receptor (Homo sapiens) (UniProt P29376); assay: Binding affinity to wild-type human partial length LTK (P422 to S744 residues) expressed in Escherichia coli BL21 at 1 uM by Kinomescan method relative to control
[2] = biological target: Cyclin-dependent kinase 8 (Homo sapiens) (UniProt P49336); assay: Binding affinity to wild-type human partial length CDK8 (M1 to T360 residues) expressed in Escherichia coli BL21 at 1 uM by Kinomescan method relative to control
[3] = test system: Epidermal growth factor receptor (Homo sapiens), P00533 [T790M]; assay: Binding affinity to human partial length EGFR T790M mutant (R669 to G1022 residues) expressed in HEK293 cells at 1 uM by Kinomescan method relative to control; format: cell-based
[4] = test system: Proto-oncogene tyrosine-protein kinase receptor Ret (Homo sapiens), P07949 [V804L]; assay: Binding affinity to human partial length RET V804L mutant (E713 to D1014 residues) expressed in Escherichia coli BL21 at 1 uM by Kinomescan method relative to control
[5] = biological target: Serine/threonine-protein kinase TAO2 (Homo sapiens) (UniProt Q9UL54); assay: Binding affinity to wild-type human partial length TAOK2 (M1 to A320 residues) expressed in HEK293 cells at 1 uM by Kinomescan method relative to control; format: cell-based
[6] = biological target: Leucine-rich repeat serine/threonine-protein kinase 2 (Homo sapiens, UniProt Q5S007); assay: Inhibition of recombinant GST-tagged human LRRK2 (970 to 2527 residues) catalytic domain expressed in baculovirus expression system by ADAPTA assay
[7] = biological target: Serine/threonine-protein kinase SIK1 (Homo sapiens) (UniProt P57059); assay: Binding affinity to wild-type human partial length SIK (M1 to Y304 residues) expressed in Escherichia coli BL21 at 1 uM by Kinomescan method relative to control
[8] = biological target: Serine/threonine-protein kinase 32C (Homo sapiens) (UniProt Q86UX6); assay: Binding affinity to wild-type human partial length YANK3 (M68 to G486 residues) expressed in Escherichia coli BL21 at 1 uM by Kinomescan method relative to control
[9] = biological target: Tyrosine-protein kinase JAK2 (Homo sapiens) (UniProt O60674); assay: Binding affinity to wild-type human partial length JAK2 JH1 catalytic domain (A829 to G1132 residues) expressed in HEK293 cells at 1 uM by Kinomescan method relative to control; format: cell-based
[10] = biological target: Activin receptor type-1B (Homo sapiens) (UniProt P36896); assay: Binding affinity to wild-type human ACVR1B (S187 to I505 residues) expressed in Escherichia coli BL21 at 1 uM by Kinomescan method relative to control
[11] = biological target: Cyclin-dependent kinase 7 (Homo sapiens) (UniProt P50613); assay: Binding affinity to wild-type human full length CDK7 (M1 to L344 residues) expressed in HEK293 cells at 1 uM by Kinomescan method relative to control; format: cell-based
Summary of the method: (§1)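 Run as one kinome-wide competition binding panel with each compound at a single fixed concentration. Results were plotted as a kinome-wide selectivity map.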

[12] = biological target: Serine/threonine-protein kinase MAK (Homo sapiens) (UniProt P20794); assay: Binding affinity to wild-type human partial length MAK (M1 to P314 residues) expressed in Escherichia coli BL21 at 1 uM by Kinomescan method relative to control
[13] = biological target: Casein kinase I isoform gamma-2 (Homo sapiens) (UniProt P78368); assay: Binding affinity to wild-type human full length CSNK1G2 (M1 to K415 residues) expressed in Escherichia coli BL21 at 1 uM by Kinomescan method relative to control; summary of the method: as §1
[14] = biological target: Cytoplasmic tyrosine-protein kinase BMX (Homo sapiens) (UniProt P51813); assay: Binding affinity to wild-type human full length BMX (M1 to H675 residues) expressed in Escherichia coli BL21 at 1 uM by Kinomescan method relative to control
[15] = biological target: Serine/threonine-protein kinase mTOR (Homo sapiens) (UniProt P42345); assay: Binding affinity to wild-type human partial length MTOR (L1382 to W2549 residues) expressed in HEK293 cells at 1 uM by Kinomescan method relative to control; format: cell-based
[16] = biological target: Serine/threonine-protein kinase 24 (Homo sapiens) (UniProt Q9Y6E0); assay: Binding affinity to wild-type human partial length MST3 (A30 to S311 residues) expressed in Escherichia coli BL21 at 1 uM by Kinomescan method relative to control
[17] = biological target: Mitogen-activated protein kinase 9 (Homo sapiens) (UniProt P45984); assay: Binding affinity to wild-type human full length JNK2 (M1 to Q382 residues) expressed in HEK293 cells at 1 uM by Kinomescan method relative to control; format: cell-based; summary of the method: as §1
[18] = biological target: Serine/threonine-protein kinase PLK3 (Homo sapiens) (UniProt Q9H4B4); assay: Binding affinity to wild-type human partial length PLK3 (A42 to L334 residues) expressed in HEK293 cells at 1 uM by Kinomescan method relative to control; format: cell-based
[19] = test system: Leucine-rich repeat serine/threonine-protein kinase 2 (Homo sapiens), Q5S007 [G2019S]; assay: Binding affinity to human partial length LRRK2 G2019S mutant (H970 to E2527 residues) expressed in HEK293 cells at 1 uM by Kinomescan method relative to control; format: cell-based
[20] = biological target: Serine/threonine-protein kinase PLK4 (Homo sapiens, UniProt O00444); assay: Inhibition of GST-tagged human PLK4 (1 to 836 residues) by Lanthascreen binding assay
[21] = biological target: Serine/threonine-protein kinase N2 (Homo sapiens) (UniProt Q16513); assay: Binding affinity to wild-type human partial length PKN2 (E634 to C984 residues) expressed in Escherichia coli BL21 at 1 uM by Kinomescan method relative to control
[22] = biological target: Serine/threonine-protein kinase 16 (Homo sapiens) (UniProt O75716); assay: Binding affinity to wild-type human partial length STK16 (G11 to I305 residues) expressed in Escherichia coli BL21 at 1 uM by Kinomescan method relative to control
[23] = biological target: Serine/threonine-protein kinase pim-1 (Homo sapiens) (UniProt P11309); assay: Binding affinity to wild-type human partial length PIM1 (A15 to K313 residues) expressed in Escherichia coli BL21 at 1 uM by Kinomescan method relative to control
[24] = biological target: Ribosomal protein S6 kinase alpha-2 (Homo sapiens) (UniProt Q15349); assay: Binding affinity to wild-type human partial length C-terminal RSK2 kinase domain 2 (V402 to S715 residues) expressed in HEK293 cells at 1 uM by Kinomescan method relative to control; format: cell-based
[25] = biological target: Dual specificity mitogen-activated protein kinase kinase 4 (Homo sapiens) (UniProt P45985); assay: Binding affinity to wild-type human partial length MEK4 (S84 to D399 residues) expressed in HEK293 cells at 1 uM by Kinomescan method relative to control; format: cell-based
[26] = biological target: Casein kinase II subunit alpha (Homo sapiens) (UniProt P68400); assay: Binding affinity to wild-type human full length CSNK2A1 (M1 to Q391 residues) expressed in HEK293 cells at 1 uM by Kinomescan method relative to control; format: cell-based; summary of the method: as §1

| Structure (SMILES) | Activity [1] | Activity [2] | Activity [3] | Activity [4] | Activity [5] | IC50 [6] | Activity [7] | Activity [8] | Activity [9] | Activity [10] | Activity [11] | Activity [12] | Activity [13] | Activity [14] | Activity [15] | Activity [16] | Activity [17] | Activity [18] | Activity [19] | IC50 [20] | further results |
| --- | --- | --- | --- | --- | --- | --- | --- | --- | --- | --- | --- | --- | --- | --- | --- | --- | --- | --- | --- | --- | --- |
| CCC(=O)Nc1ccc(C(=O)Nc2ccc(Nc3ncc4c(n3)N(C)c3ccc(C)cc3C(=O)N4C)cc2)cc1 | 85% | 100% | 78% | 63% | 100% | 714 nM | 81% | 100% | 70% | 100% | 66% | 100% | 86% | 90% | 100% | 100% | 91% | 83% | 100% | 82 nM | Activity [21]: 100%; Activity [22]: 77%; Activity [23]: 85%; Activity [24]: 100%; Activity [25]: 88%; Activity [26]: 47% |
| C=CC(=O)Nc1ccc(C(=O)Nc2ccc(Nc3ncc4c(n3)N(C)c3ccc(C)cc3C(=O)N4C)cc2)cc1 | 96% | 78% | 79% | 84% | 83% | 754 nM | 95% | 100% | 100% | 85% | 80% | 78% | 97% | 99% | 87% | 100% | 92% | 91% | 99% | 43.5 nM | Activity [21]: 75%; Activity [22]: 77%; Activity [23]: 88%; Activity [24]: 100%; Activity [25]: 100%; Activity [26]: 95% |
